Laboratory results published in ChEMBL document CHEMBL4359896, “Chromenone derivatives as a versatile scaffold with dual mode of inhibition of HIV-1 reverse transcriptase-associated Ribonuclease H function and integrase activity” (Eur J Med Chem, 2019).
pIC50: −log10 of the molar value.

Experiments:
[1] = target: T1, Human immunodeficiency virus type 1 integrase (Human immunodeficiency virus 1, UniProt Q7ZJM1); assay: Inhibition of LEDGF/p75-dependent full length HIV-1 integrase expressed in Escherichia coli BL21(DE3) cells preincubated for 1 hr further incubated for 90 mins with biotin-labeled donor DNA and target DNA by HTRF assay
[2] = target: Human immunodeficiency virus type 1 reverse transcriptase (Human immunodeficiency virus 1, UniProt Q72547); assay: Inhibition of His6-tagged HIV-1 reverse transcriptase RNase H using 5'-GTTTTCTTTTCCCCCCTGAC-3'-Fluorescein-labeled RNA/5'-CAAAAGAAAAGGGGGGACUG-3'-Dabcyl-labeled DNA as susbtrate incubated for 1 hr by fluorescence based assay
[3] = target: Human immunodeficiency virus type 1 reverse transcriptase (Human immunodeficiency virus 1) (UniProt Q72547); assay: Residual activity of His-tagged HIV-1 reverse transcriptase RNase H at 100 uM using 5'-GTTTTCTTTTCCCCCCTGAC-3'-Fluorescein-labeled RNA/5'-CAAAAGAAAAGGGGGGACUG-3'-Dabcyl-labeled DNA as susbtrate incubated for 1 hr by fluorescence based assay relative to control
[4] = system: Human immunodeficiency virus 1; assay: Inhibition of His-tagged HIV-1 integrase interaction with HIV-1 FLAG-tagged LEDGF/p75 expressed in Escherichia coli BL21(DE3) cells at 100 uM incubated for 30 mins followed by LEDGF addition measured after 4 hrs by HTRF assay relative to control
[5] = Inhibition of His-tagged HIV-1 integrase interaction with HIV-1 FLAG-tagged LEDGF/p75 expressed in Escherichia coli BL21(DE3) cells incubated for 30 mins followed by LEDGF addition measured after 4 hrs by HTRF assay; design: species or system Human immunodeficiency virus 1
[6] = target: T1, Human immunodeficiency virus type 1 integrase; assay: Inhibition of subunit exchanging activity of His and Flag-tagged HIV-1 integrase expressed in Escherichia coli BL21(DE3) cells after 2.5 hrs by HTRF assay
[7] = target: Human immunodeficiency virus type 1 integrase (Human immunodeficiency virus 1) (UniProt Q7ZJM1)
[8] = target: Human immunodeficiency virus type 1 integrase (Human immunodeficiency virus 1) (UniProt Q7ZJM1); assay: Inhibition of LEDGF/p75-dependent full length HIV-1 integrase expressed in Escherichia coli BL21(DE3) cells at 100 uM preincubated for 1 hr further incubated for 90 mins with biotin-labeled donor DNA and target DNA by HTRF assay relative to control
Method in brief: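 Added 9 nM biotinylated donor DNA, 50 nM Cy5 acceptor DNA and 50 nM LEDGF/p75. Incubation 90 min at 37 °C, then 4 nM europium-streptavidin added. HTRF read (excitation 314 nm, emission 668/620 nm).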

T1 sequence (Q7ZJM1 whole entry): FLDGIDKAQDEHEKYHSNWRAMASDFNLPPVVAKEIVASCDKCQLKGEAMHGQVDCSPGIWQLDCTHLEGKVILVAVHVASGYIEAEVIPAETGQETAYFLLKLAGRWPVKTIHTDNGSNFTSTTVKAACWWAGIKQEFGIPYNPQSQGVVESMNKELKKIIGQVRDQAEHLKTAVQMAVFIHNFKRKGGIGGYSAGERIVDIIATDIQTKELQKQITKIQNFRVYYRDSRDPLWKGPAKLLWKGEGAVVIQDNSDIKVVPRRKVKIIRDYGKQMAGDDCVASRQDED
Sequence of Human immunodeficiency virus type 1 integrase (Human immunodeficiency virus 1) (Q7ZJM1 as listed by the source): as the sequence (Q7ZJM1 whole entry) above

Compound	pIC50 [1]	pIC50 [2]	residual activity [3]	pIC50 [5]	pIC50 [6]	MI50 [7]	inhibition [8]	inhibition [4]
Cc1cccc2c1oc(=O)c1c(O)cc(=O)oc12	4.62	4.53						
CC(=O)c1c(O)c2c(=O)oc3cc(C)ccc3c2oc1=O	4.65	< 4.00	63%					
CC(=O)CC(=O)c1c(O)c2c(=O)oc3ccc4ccccc4c3c2oc1=O	4.32	4.86						
Cc1ccc2c(c1)oc(=O)c1c(O)cc(=O)oc12	4.38	< 4.00	89%					
Cc1ccc2oc(=O)c3cc(C4=Nc5ccc(C(=O)c6ccccc6)cc5N=CC4)c(=O)oc3c2c1	< 4.00	4.37					78%	
Cc1cc(-c2c(O)c3c(=O)oc4ccccc4c3oc2=O)nn1-c1ccccc1	< 4.00	4.29					61%	
O=C(c1ccccc1)c1ccc2c(c1)N=CCC(c1c(O)c3c(=O)oc4ccccc4c3oc1=O)=N2	4.70	4.42		< 4.00	< 4.00	> 100 µM		81%
CC(=O)CC(=O)c1c(O)c2c(=O)oc3ccccc3c2oc1=O	4.38	4.07						
CCCC(C(=O)O)c1c(C)nc2ccc(Cl)cc2c1-c1ccccc1 (centres undefined)				4.89		10 µM		
Cc1nnc(C(=O)NC(C)(C)c2nc(C(=O)NCc3ccc(F)cc3)c(O)c(=O)n2C)o1				< 4.00				100%
O=c1cc(O)c2c(=O)oc3ccc4ccccc4c3c2o1	4.67	4.21						

Further lines, with some results ahead:

pIC50 [1]	pIC50 [2]	residual activity [3]	pIC50 [5]	pIC50 [6]	MI50 [7]	inhibition [8]	Compound	inhibition [4]
5.07	4.58						CC(=O)c1c(O)c2c(=O)oc3ccccc3c2oc1=O	
4.85	4.77		< 4.00	< 4.00	> 100 µM		Cc1cc(=O)c2c(=O)oc3c4ccccc4oc(=O)c3c2o1	56%
4.96	4.29		< 4.00	4.07	> 100 µM		CC(=O)CC(=O)c1c(O)c2c(=O)oc3c4ccccc4ccc3c2oc1=O	73%
5.12	4.61		< 4.00	4.24	> 100 µM		O=c1cc(O)c2c(=O)oc3c4ccccc4ccc3c2o1	53%
5.02	4.78		< 4.00	4.16	> 100 µM		Cc1ccc2oc(=O)c3c(O)cc(=O)oc3c2c1	55%
5.19	5.17		< 4.00	4.25	> 100 µM		CC(=O)c1c(O)c2c(=O)oc3ccc(C)cc3c2oc1=O	52%
4.73	4.59						CC(=O)c1c(O)c2c(=O)oc3c(C)cccc3c2oc1=O	
